Assay outcomes (PubChem)
A selection: hits, their analogues and other compounds. The true share with any hit is near 1.3%.
PfGluPho inh: PfG6PD (Plasmodium falciparum) enzyme inhibition | PfGluPho enzyme, NADPH resazurin-diaphorase fluorescence | inhibition, % at 20 µM | 350,000 tested, 0.78% active | AID 504690;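 active = inhibition reaching at least a set limit at 20 µM in the primary screen, cut at about 59% in these data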
G6PDH counter: counter-screen for G6PDH assay hits: L. mesenteroides G6PDH inhibition | Purified L. mesenteroides G6PDH, diaphorase/resazurin coupled fluorescence, 45 min | inhibition, % at 5 µM | 200,000 tested, 0.12% active; in the data active = inhibition above about 50%
Diaphorase inh: counter-screen for diaphorase-based assays: diaphorase inhibitors and chemical oxidizers | diaphorase resazurin-to-resorufin fluorescence, NADH, 16 min; bacterial (C. kluyveri) enzyme, not human | inhibition, % at 20 µM | 190,000 tested, 0.69% active | AID 1217;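 active = primary screen inhibition at 20 µM above a set limit, cut at about 50% in these data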
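material = Clostridium kluyveri diaphorase enzyme | amount = 0.14 U/mL diaphorase, enzyme working solution | schedule = incubation 16 min, room temperature | detection = fluorescence of resorufin formed from resazurin, Ex 544/Em 590 nm | benchmarks = positive control minus NADH, DMSO neutral control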
HKDC1 inh: blocks human hexokinase HKDC1 activity. 340,000 tested, 0.16% active. inhibition, % at 20 µM. recombinant HKDC1, G6PDH/diaphorase resazurin coupled fluorescence. AID 493160;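 active = inhibition above about 35% when tested at 20 µM, limit read from the data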
Target sequence (Q2TB90 whole entry, looked up): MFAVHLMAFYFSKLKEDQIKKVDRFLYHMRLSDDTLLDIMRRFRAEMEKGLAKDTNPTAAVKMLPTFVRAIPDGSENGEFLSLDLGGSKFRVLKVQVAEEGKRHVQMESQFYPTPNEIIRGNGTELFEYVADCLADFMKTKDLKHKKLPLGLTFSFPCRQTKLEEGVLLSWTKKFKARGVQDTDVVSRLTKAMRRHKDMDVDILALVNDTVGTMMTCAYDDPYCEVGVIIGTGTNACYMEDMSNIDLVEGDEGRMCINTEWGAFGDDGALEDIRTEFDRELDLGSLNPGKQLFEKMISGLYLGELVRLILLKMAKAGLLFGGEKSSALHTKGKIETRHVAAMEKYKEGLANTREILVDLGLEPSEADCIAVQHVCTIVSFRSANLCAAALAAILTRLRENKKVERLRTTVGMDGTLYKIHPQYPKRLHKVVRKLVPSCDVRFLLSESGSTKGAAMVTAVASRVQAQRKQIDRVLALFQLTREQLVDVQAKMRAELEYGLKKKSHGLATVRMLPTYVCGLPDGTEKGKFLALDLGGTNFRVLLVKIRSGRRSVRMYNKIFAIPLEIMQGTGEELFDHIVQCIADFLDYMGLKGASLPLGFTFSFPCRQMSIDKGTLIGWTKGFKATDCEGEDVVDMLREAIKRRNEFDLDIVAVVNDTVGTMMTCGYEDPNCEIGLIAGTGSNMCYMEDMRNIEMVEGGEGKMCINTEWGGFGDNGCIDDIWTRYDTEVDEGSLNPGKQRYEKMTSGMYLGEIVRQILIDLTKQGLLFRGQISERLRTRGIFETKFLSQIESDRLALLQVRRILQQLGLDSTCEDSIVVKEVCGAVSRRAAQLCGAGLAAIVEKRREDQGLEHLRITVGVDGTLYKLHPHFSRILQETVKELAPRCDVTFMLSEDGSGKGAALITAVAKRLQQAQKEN
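Assay system: in-house recombinant HK5 (HKDC1) enzyme. Input: HKDC1 at 5 µg/mL. Medium: Tris pH 8.0 buffer with MgCl2, Tween-20, BSA, BME. Dosing: single 20 µM dose. Schedule: 90 min reaction incubation at room temperature, dark. Signal: resazurin-to-resorufin fluorescence via G6PDH and diaphorase coupling, 525/613 nm. Controls: DMSO-enzyme wells negative, buffer-substituted wells positive.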
Diaph act CS: activates diaphorase or chemically reduces, flagging diaphorase assay artifacts. Diaphorase/resazurin coupled assay, resorufin fluorescence, 16 min; hits give high values; 1 = vehicle wells, 0 = NADH-free wells. activation factor at 20 µM. 190,000 tested, 0.005% active. AID 1229;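 active = diaphorase activity raised at least twofold by the compound at 20 µM; inactive = activation factor below 2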
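Material: Clostridium kluyveri diaphorase, purified enzyme; Quantity: enzyme 0.07 U/mL final; Medium: HEPES pH 7.4 buffer with MgCl2 and Tween 20; Dosing: single compound dose of 20 µM, 1% DMSO final; Schedule: 16 min reaction at room temperature; Measured by: red resorufin fluorescence at 544/590 nm excitation/emission.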
Of the large screens only hits and unclear results are named; the others gave an inactive call.

Cc1ccc2[nH]c(=O)c(C(c3nnnn3C3CCCC3)N3CCCc4ccccc43)cc2c1 (centres undefined)	Diaphorase inh 62
COc1cc([N+](=O)[O-])cc(/C=N/NC(=O)Cn2cncn2)c1O	none (no result: G6PDH counter, Diaphorase inh, Diaph act CS)
O=c1/c(=C/c2ccc(O)c([N+](=O)[O-])c2)sc2nc3ccccc3n12	Diaphorase inh 113
Cc1cc(C)nc(NNS(=O)(=O)c2ccc(F)c(Cl)c2)n1	none (no result: G6PDH counter, Diaphorase inh, Diaph act CS)
CC(C)N=Cc1c(O)[nH]c2ccccc12	none
CCC(C)(C)n1nnnc1C(c1cc2cc(OC)ccc2[nH]c1=O)N1CCc2ccccc21 (centres undefined)	none
CCOC(=O)c1sc(NC(=O)C2=COCCO2)c(C#N)c1C	none (no result: G6PDH counter, Diaphorase inh, Diaph act CS)
Cc1ccc(OCC(=O)OC(C)CN2CCCCC2)cc1 (centres undefined)	none (no result: G6PDH counter, Diaphorase inh, Diaph act CS)
COc1cc(Cl)cc(/C=N/NC(N)=O)c1O	G6PDH counter 54
CCOc1ccc(NC(=O)CN(C)C(=O)C2CCN(C(=O)c3ccc(Cl)cc3)CC2)cc1OCC	none (no result: G6PDH counter, Diaphorase inh, Diaph act CS)
C#CCOCCOCCOCCNc1nc(N2CCN(C(=O)CCCCCCCCCCNC(=O)[C@H](CCCCN)n3cc(CCO)nn3)CC2)nc(N2CCN(C(=O)CCCCCCCCCCNC(=O)[C@H](CCCN=C(N)N)n3cc(C[C@@H](C)CC)nn3)CC2)n1	PfGluPho inh 62 (no result: G6PDH counter, Diaphorase inh, Diaph act CS)
CN1C(=O)/C(=C/c2ccccc2OCc2ccc(C(=O)O)cc2)NC1=S	Diaphorase inh 58
CCc1ccc2nc(NC(=O)c3ccc(N4C(=O)CCC4=O)cc3)sc2c1	none (no result: G6PDH counter, Diaphorase inh, Diaph act CS)
CCO[C@H]1OC(C(=O)N2CCN(Cc3ccc4c(c3)OCO4)CC2)=C[C@@H](c2csc3ccccc23)[C@@H]1CCCO	none
CC(=O)c1c(NC(=O)c2ccccc2)[nH]c(-c2ccccc2)nc1=S	Diaphorase inh 67
COc1ccc(/C=N/Nc2cc(N(C)C)nc(N(C)C)n2)cc1	none
CN(C)c1cc(N/N=C\c2ccccc2)nc(N(C)C)n1	G6PDH counter 54, Diaphorase inh 52
COC(=O)[C@@]1(Cc2ccc(F)cc2)[C@H]2c3cc(C(=O)N4CCCC4)n(CCc4ccc(O)c(O)c4)c3C[C@H]2CN1C(=O)c1ccccc1	Diaphorase inh 52 (no result: PfGluPho inh, HKDC1 inh)
COc1ccc(S(=O)(=O)N(C)CC(=O)Nc2ccc(C)cc2)cc1OC	Diaphorase inh 65
COc1ccccc1/C=N/Nc1cc(N(C)C)nc(N(C)C)n1	Diaphorase inh 53
O=C(CN1CCN(Cc2ccccc2Cl)C1=O)NC1CCCCCC1	none
O=C(CSc1nnc(-c2ccccc2)o1)NC1CCCC1	none (no result: G6PDH counter, Diaphorase inh, Diaph act CS)
O=C1CCNc2cc3ccccc3cc21	G6PDH counter 58, Diaphorase inh 66
COc1c(O)cc2oc(-c3ccc(O)cc3)cc(=O)c2c1O	none (no result: G6PDH counter, Diaphorase inh, Diaph act CS)
Cc1ccc2cc(C)c3nnc(SCC(=O)N4CCN(C(=O)c5ccco5)CC4)n3c2c1	Diaphorase inh 51
Cc1ccc(-c2nc3c(c(=O)c4ccccc4n3C)c(=O)n2-c2ccccc2)cc1	Diaphorase inh 53
Cc1ccc(C(=O)NC(=S)Nc2cccc3nsnc23)cc1	Diaphorase inh 59
Cc1cc(Nc2ccc([N+](=O)[O-])cc2)nc2ccccc12	none
CC(C)n1c(=O)[nH][nH]c1=S	PfGluPho inh 75 (no result: G6PDH counter, Diaphorase inh, Diaph act CS)
COc1cc([N+](=O)[O-])cc(/C=N/NC(=O)CC#N)c1O	Diaphorase inh 51 (no result: PfGluPho inh, HKDC1 inh)
Cc1cc2cc(C(c3nnnn3Cc3ccco3)N3CCc4ccccc43)c(=O)[nH]c2cc1C (centres undefined)	Diaphorase inh 83
CSc1nc(-c2ccccc2)[nH]c(=S)c1C(C)=O	Diaphorase inh 73
CCC(C)(C)n1nnnc1C(c1cc2cc(C)ccc2[nH]c1=O)N1CCCc2ccccc21 (centres undefined)	Diaphorase inh 70
CN1C(=O)/C(=C/c2ccccc2OCc2ccccc2)NC1=S	none
COc1ccc(CCNC(=O)CS(=O)(=O)Cc2nc(-c3ccccc3Cl)oc2C)cc1OC	none (no result: G6PDH counter, Diaphorase inh, Diaph act CS)
Cc1cc2cc(C(c3nnnn3Cc3ccco3)N3CCc4ccccc4C3)c(=O)[nH]c2cc1C (centres undefined)	Diaphorase inh 59
COc1ccc(C2=NN(C(=O)CCC(=O)O)C(c3ccc([N+](=O)[O-])cc3)C2)cc1 (centres undefined)	none (no result: G6PDH counter, Diaphorase inh, Diaph act CS)
